From PubChem
NPY1 pot ag: potentiators or agonists of human neuropeptide Y receptor Y1; P25929; NPY-Y1 expressing cells, potentiator/agonist activation; activation, % at 3.6 µM; actives 0.37% (n = 220,000); in the data active = activation above about 33%, passing the limit was not always enough;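 note: cells stimulated with NPY at EC10 then isoproterenol at EC100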
Mdm2 ligase inh: inhibitors of human Mdm2 E3 ubiquitin ligase | cell-based MDM2 ubiquitination luciferase reporter, 2 h; 0 = plate control, 100 = twice control, blank-subtracted | signal enhancement, % at 5 µM | actives 0.11% (n = 210,000);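 active = signal enhancement of 30% or more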;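 note: luminescence tracks abundance of the self-degrading MDM2-luciferase fusion protein; higher signal means inhibition of MDM2 E3 ligase activity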
Target sequence (Q00987 whole entry, looked up, the tested form may be a part): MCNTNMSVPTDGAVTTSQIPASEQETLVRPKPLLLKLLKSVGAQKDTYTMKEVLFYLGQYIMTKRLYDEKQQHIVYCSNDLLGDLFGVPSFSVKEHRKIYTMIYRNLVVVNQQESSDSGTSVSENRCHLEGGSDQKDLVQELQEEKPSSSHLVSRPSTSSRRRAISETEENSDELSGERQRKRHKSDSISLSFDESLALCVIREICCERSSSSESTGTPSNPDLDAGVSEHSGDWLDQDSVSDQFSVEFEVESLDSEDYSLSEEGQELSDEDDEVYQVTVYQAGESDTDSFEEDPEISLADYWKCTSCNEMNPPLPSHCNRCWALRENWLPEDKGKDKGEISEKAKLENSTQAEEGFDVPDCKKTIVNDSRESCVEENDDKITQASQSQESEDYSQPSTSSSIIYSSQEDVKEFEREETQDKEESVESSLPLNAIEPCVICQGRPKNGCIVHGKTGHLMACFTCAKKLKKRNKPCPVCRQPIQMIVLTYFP
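Timing – 2 h compound exposure at 37 °C · Assay system – mammalian cells stably expressing self-ubiquitinating, self-degrading MDM2 E3–luciferase fusion · Amount – 2000 cells seeded into each well · Measure – % luminescence enhancement versus blank-corrected plate control mean · Measured by – SteadyLite luminescence, 15 min reagent step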
NPY2 pot ag: potentiates or activates human NPY-Y2 receptor. actives 0.45% (n = 220,000). cells expressing NPY-Y2, potentiator/agonist read-out. P49146. AID 1359. activation, % at 3.6 µM; in the data active = activation above about 27%;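 note: cells stimulated with NPY near EC25 plus isoproterenol at EC100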
NPY-Y1 antag: antagonists of human neuropeptide Y receptor Y1; P25929; HEK293-CNG Y1 cells, membrane potential fluorescence; NPY at EC95, then isoproterenol; AID 1040; inhibition, % at 3.6 µM; actives 1% (n = 200,000);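 active = inhibition above the campaign mean inhibition of all tested compounds plus 3 SD, cut at about 20% in these data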
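System: HEK293 cells with Y1 receptor plus CNG channel / Probe or stimulus: NPY 25 nM then isoproterenol 1 µM plus Ro 20-1724 25 µM / Compound: one concentration, 3.6 µM, in 0.4% DMSO / Schedule: compound incubation 1 h at room temperature, readout 45 min post-stimulation / Measured by: membrane potential fluorescence / Read-out: % inhibition of NPY effect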
NPY Y2 blocker: blocks the human neuropeptide Y Y2 receptor; P49146; NPY-Y2 expressing cells, antagonist mode; inhibition, % at 2.7 µM; actives 0.99% (n = 140,000); AID 793; in the data active = inhibition above about 17%
Measles CPE: protection of cells from measles virus; protection (pct of control), % at 4 µM; actives 1.5% (n = 140,000); AID 841; Measles virus-infected cells, CPE protection, absorbance; in the data active = protection mostly above about 24%, no sharp cut-off; inactive = mostly below about 26%
NPY-Y1 antag ct: counter-screen for NPY-Y2 antagonists: human NPY-Y1 antagonism; shares compounds with NPY Y2 blocker; cell-based NPY-Y1 antagonism counterscreen; inhibition, % at 3.6 µM; actives 19% (n = 710); in the data active = inhibition above about 20%;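 note: cells challenged with NPY then isoproterenol with cAMP sensed through a CNG channel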
NPY-Y2 ant conf: confirmation of human neuropeptide Y receptor Y2 antagonists | HEK293 NPY-Y2 CNG channel, membrane potential fluorescence | shares compounds with NPY Y2 blocker | AID 1257 | actives 32% (n = 710) | inhibition, % at 2.8 µM;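 active = mean inhibition of triplicate wells above the hit cutoff set in the primary screen, cut at about 17% in these data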
Numbers stand for hits. Most compounds without a hit are left out; they make up all but 2.8% or so of the library.

`Cc1cc(C)cc(NC(=O)N2CCN(C/C=C/c3ccccc3)CC2)c1` gave NPY1 pot ag inactive, Mdm2 ligase inh inactive, NPY2 pot ag inactive and NPY-Y1 antag inactive.
CN(C)S(=O)(=O)c1cccc(C(=O)NC2CCCc3ccccc32)c1 (stereo unspecified) was read as NPY1 pot ag inactive, Mdm2 ligase inh inactive, NPY2 pot ag inactive, NPY-Y1 antag inactive, NPY Y2 blocker inactive and Measles CPE inactive.
COc1ccc(-c2nnc3n2N=C(c2cccc(Br)c2)CS3)cc1OC was read as NPY1 pot ag inactive, Mdm2 ligase inh inactive, NPY2 pot ag inactive, NPY-Y1 antag inactive, NPY Y2 blocker 19, Measles CPE inactive, NPY-Y1 antag ct inactive and NPY-Y2 ant conf inactive.
Screening COC(=O)C(C)N(C(=O)c1ccc(C(=O)c2ccccc2)cc1)c1c(C)cccc1C (stereo unspecified) returned NPY1 pot ag inactive, Mdm2 ligase inh inactive, NPY2 pot ag inactive, NPY-Y1 antag inactive, NPY Y2 blocker 19, Measles CPE inactive, NPY-Y1 antag ct inactive and NPY-Y2 ant conf inactive.
For COc1ccc(OCC(=O)N2CCN(c3cccc(Cl)c3)CC2)cc1 the results were NPY1 pot ag inactive, Mdm2 ligase inh inactive, NPY2 pot ag inactive, NPY-Y1 antag inactive, NPY Y2 blocker inactive and Measles CPE inactive.
Clc1ccc(OCCn2c(-c3ccco3)nc3ccccc32)cc1 was read as NPY1 pot ag inactive, Mdm2 ligase inh inactive, NPY2 pot ag inactive, NPY-Y1 antag inactive, NPY Y2 blocker 31, Measles CPE inactive, NPY-Y1 antag ct 32 and NPY-Y2 ant conf inactive.
O=C(CCl)Nc1cccc(-c2cnc3ccccc3n2)c1 was read as NPY1 pot ag inactive, Mdm2 ligase inh inactive, NPY2 pot ag inactive, NPY-Y1 antag inactive, NPY Y2 blocker inactive and Measles CPE inactive.
For COc1ccc(C(=O)/C(=C/N(C)C)S(=O)(=O)c2ccccc2)cc1 the results were NPY1 pot ag inactive, Mdm2 ligase inh inactive, NPY2 pot ag inactive and NPY-Y1 antag inactive.
`CCOC(=O)C1(CC2CC2)CCN(C(=O)c2cccnc2C)CC1` gave NPY1 pot ag inactive, Mdm2 ligase inh inactive, NPY2 pot ag inactive and NPY-Y1 antag inactive.
CC1CCCN(C(=O)Cc2cn(Cc3cccc(Cl)c3)c3ccccc23)C1 (stereo unspecified) was read as NPY1 pot ag inactive, Mdm2 ligase inh inactive, NPY2 pot ag inactive, NPY-Y1 antag inactive, NPY Y2 blocker 17, Measles CPE inactive, NPY-Y1 antag ct inactive and NPY-Y2 ant conf inactive.
Screening COc1ccccc1C(=O)Nc1cc(-c2nn3c(C)nnc3s2)ccc1C returned NPY1 pot ag inactive, NPY2 pot ag inactive, NPY-Y1 antag inactive and NPY Y2 blocker inactive.
Screening CC(C)NCC(O)COCCOc1ccc(C(C)(C)C)cc1 (stereo unspecified) returned NPY1 pot ag inactive, Mdm2 ligase inh inactive, NPY2 pot ag inactive, NPY-Y1 antag inactive, NPY Y2 blocker 24, Measles CPE inactive, NPY-Y1 antag ct inactive and NPY-Y2 ant conf inactive.
O=C(O)c1cc(Cl)c2ccccc2c1O was read as NPY1 pot ag inactive, Mdm2 ligase inh inactive, NPY2 pot ag inactive, NPY-Y1 antag inactive, NPY Y2 blocker 20, Measles CPE inactive, NPY-Y1 antag ct 21 and NPY-Y2 ant conf inactive.
Screening N#Cc1nc(-c2ccc(Cl)cc2)oc1NCc1cccc2c1OCO2 returned NPY1 pot ag inactive, Mdm2 ligase inh inactive, NPY2 pot ag inactive, NPY-Y1 antag inactive, NPY Y2 blocker 20, Measles CPE inactive, NPY-Y1 antag ct 21 and NPY-Y2 ant conf 20.
For N#Cc1nc(COc2ccc(Cl)cc2Cl)oc1N1CCN(c2ccccc2)CC1 the results were NPY1 pot ag inactive, Mdm2 ligase inh inactive, NPY2 pot ag inactive, NPY-Y1 antag inactive, NPY Y2 blocker 17, Measles CPE inactive, NPY-Y1 antag ct 29 and NPY-Y2 ant conf 21.
